Results of several laboratories.
pEC50, pIC50: −log10 of the molar value.
Effect on: cell growth or viability

`O=[N+]([O-])c1cc(Br)c(O)c(C=NNc2ccc(Cl)cc2)c1` gave a pIC50 of 4.77 (HEK-293T; MTT; 24 h).
`O=c1[nH]cc(F)c(=O)[nH]1` gave an inhibition of 81.4% (LX-2; MTS; 50 µM; 72 h).
The viability of `COc1ccc(NC(=O)NCc2cn(Cc3ccccc3C)nn2)cc1` is reported as 86.8% (Huh-7; CCK-8; 50 µM; 72 h).
`O=C(Nc1ccc(Cl)cc1)Nc1ccc(-c2cn(Cc3cccc(Cl)c3)nn2)cc1` gave a viability of 70.4% (Huh-7; CCK-8; 50 µM; 72 h).
For `C=C(NC(=O)C(=C)NC(=O)c1csc(C2=N[C@@H]3c4csc(n4)[C@H]4NC(=O)c5csc(n5)[C@H]([C@](C)(O)[C@@H](C)O)NC(=O)[C@H]5CSC(=N5)/C(=C/C)NC(=O)[C@H]([C@@H](C)O)NC(=O)c5csc(n5)[C@]3(CC2)NC(=O)[C@H](C)NC(=O)C(=C)NC(=O)[C@H](C)NC(=O)[C@H]([C@@H](C)CC)N[C@@H]2C=Cc3c([C@H](C)O)cc(nc3[C@H]2O)C(=O)O[C@@H]4C)n1)C(N)=O`, the pEC50 was 5.82 (NCI-H2009).
With `O=C(Nc1ccc(Cl)cc1)Nc1ccc(-c2cn(Cc3ccc(Cl)cc3)nn2)cc1` the viability was 72.8% (Huh-7; CCK-8; 50 µM; 72 h).
`O=C(Nc1ccc(Cl)cc1)Nc1cccc(-c2cn(Cc3cccc(Br)c3)nn2)c1` gave a viability of 14.5% (Huh-7; CCK-8; 50 µM; 72 h).
For `O=[N+]([O-])c1ccc(O)c(C=NNc2ccc(Br)cc2)c1`, the pIC50 was 4.79 (HEK-293T; MTT; 24 h).
The viability of `O=C(Nc1ccc(-c2cn(Cc3ccc(Br)cc3)nn2)cc1)Nc1ccccc1Br` is reported as 70.8% (Huh-7; CCK-8; 50 µM; 48 h).
For `COc1cc(NC(=O)c2cnn(-c3ccc([N+](=O)[O-])cc3)c2C(F)(F)F)cc(OC)c1OC`, the inhibition was 11% (LX-2; MTS; 50 µM; 72 h).
The viability of `O=C(Nc1ccc(Cl)cc1)Nc1ccc(-c2cn(Cc3ccc(Br)cc3)nn2)cc1` is reported as 65% (Huh-7; CCK-8; 50 µM; 72 h).
`COc1ccc(NC(=O)Nc2ccc(-c3cn(Cc4ccc(C)cc4)nn3)cc2)cc1` has a viability of 64.7% (Huh-7; CCK-8; 50 µM; 72 h).
